According to paper PMC4819167 (Biochemistry, 2016):

Experiments:
[1] = target: T1, pUL15C (Human herpesvirus 1, UniProt P04295); assay: Dual-probe fluorescence assay of pUL15C nuclease activity; format: biochemical
[2] = target: T1, pUL15C; assay: Differential scanning fluorimetry; format: binding; settings: wild-type pUL15C, DSF
Method in brief: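 Binding read by thermal shift: test compound added from a 1 mM DMSO stock to 1.6 µM pUL15C in 20 mM HEPES (pH 7.5), 10 mM MgCl₂, 100 mM NaCl and SYPRO Orange (1:2000). Heated 30 to 80 °C in 0.2 °C steps. Fluorescence was read at ex 483 / em 568 nm, ΔTm was derived from melt curves, and runs were in duplicate.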

[3] = target: T1, pUL15C; assay: Michaelis-Menten kinetic analysis with the dual-probe fluorescence assay; format: biochemical, herpes simplex virus
[4] = target: T1, pUL15C; assay: Yonetani-Theorell analysis of pUL15C nuclease inhibition; format: biochemical; settings: compound 21 0-0.4 μM, raltegravir 0-2.0 μM, substrate 250 nM
[5] = tested on: HSV-1; settings: at noncytotoxic concentrations; cited from earlier work
[6] = tested on: HSV-2; settings: at noncytotoxic concentrations; cited from earlier work
[7] = target: T1, pUL15C; assay: pUL15C nuclease activity on supercoiled plasmid, agarose gel electrophoresis; format: biochemical, herpes simplex virus
[8] = target: Lys700Ala pUL15C (Human herpesvirus 1, UniProt P04295, K700A); assay: Differential scanning fluorimetry; format: binding, herpes simplex virus; settings: DSF, 20 μM β-thujaplicinol
[9] = target: DNase I (Bos taurus, UniProt P00639); assay: DNase I cleavage of substrate 21D/33D; format: biochemical; settings: 1 mM Mn2+, 20 μM compound
DNase I, sequence (P00639 23-282): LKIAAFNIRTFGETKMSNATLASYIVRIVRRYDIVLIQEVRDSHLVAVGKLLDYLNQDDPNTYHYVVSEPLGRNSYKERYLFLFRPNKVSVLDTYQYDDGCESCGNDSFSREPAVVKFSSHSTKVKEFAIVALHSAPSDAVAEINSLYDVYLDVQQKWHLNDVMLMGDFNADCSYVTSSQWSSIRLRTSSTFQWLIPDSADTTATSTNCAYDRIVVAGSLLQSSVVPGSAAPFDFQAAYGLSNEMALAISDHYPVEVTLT

| decrease of the Tm of pUL15C (destabilizing effect) [2] | IC50 [1] | Compound | replication of wild-type and ACV-resistant HSV-1 [5] | replication of wild-type and ACV-resistant HSV-2 [6] | further results |
| --- | --- | --- | --- | --- | --- |
| ~0.5 °C | – | CCN1C[C@H](C)n2c(c(O)c3c(=O)n(Cc4ccc(F)c(Cl)c4)nc(C(=O)NC)c32)C1=O [MK2048] | – | – | IC50 ([1]; read-out: IC50, pUL15C nuclease activity, dual-probe fluorescence assay, 0.3 μM pUL15C, 250 nM DNA duplex, 1 mM MnCl2, 37 °C, triplicate): > 10000 nM |
| ~0.5 °C | > 10000 nM | COc1cc2c(cc1Cc1cccc(Cl)c1F)c(=O)c(C(=O)O)cn2[C@H](CO)C(C)C [elvitegravir] | – | – | – |
| – | 1100 ± 90 nM | C[C@@H]1CCO[C@H]2Cn3cc(C(=O)NCc4ccc(F)cc4F)c(=O)c(O)c3C(=O)N12 [dolutegravir] | – | – | – |

Continued, compound first:

| Compound | decrease of the Tm of pUL15C (destabilizing effect) [2] | IC50 [1] | replication of wild-type and ACV-resistant HSV-1 [5] | replication of wild-type and ACV-resistant HSV-2 [6] | further results |
| --- | --- | --- | --- | --- | --- |
| Cc1nnc(C(=O)NC(C)(C)c2nc(C(=O)NCc3ccc(F)cc3)c(O)c(=O)n2C)o1 [raltegravir] | – | 390 ± 50 nM | – | – | Ki [3]: 1000 ± 100 nM; mode of pUL15C inhibition ([3]; Lineweaver-Burke plot): noncompetitively inhibits; binding-site overlap of compound 21 and raltegravir (Yonetani-Theorell plot) [4]: mutually exclusive |
| manicol | – | – | suppress replication | suppress replication | – |
| CC(C)c1ccc(O)c(=O)c(O)c1 [β-thujaplicinol] | – | – | suppress replication | suppress replication | IC50 [7]: 2000 nM; increase of Tm of the Lys700Ala mutant [8]: 4.30 °C; inhibition of DNase I cleavage of substrate 21D/33D [9]: insensitive to inhibition |
